Entries after “also recorded” stand apart in the source; their conditions may differ. Where a name gives a salt, the structure may show the parent alone.
Assays:
[1] = test system: Ca45 2+ uptake in 3T3-L1 adipocytes; assay: Ca45 2+ uptake assay in 3T3-L1 adipocytes; assay type: cell-based, mouse; conditions: differentiated 3T3-L1 adipocytes, 3 min, pH 7.4, 37°C; ISO 100 nM
How it was run: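 Differentiated adipocytes were washed twice, 15 min apart, at 37°C in 150 mM NaCl, 5 mM KCl, 2 mM CaCl2 and 10 mM HEPES, pH 7.4. They were then incubated 3 min in Ca-free buffer with 2 μCi 45Ca2+, peptide at several concentrations and isoproterenol 100 nM. Stop with ice-cold Ca-free buffer containing 2 mM EGTA and 1 mM LaCl3, then three washes. Lysis in 0.1% Triton X-100; scintillation counting, cpm/well.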

3T3-L1 adipocytes = assay: Lipolysis; assay type: cell-based, mouse; conditions: 1 h pretreatment, ISO 50 nM, no TLQP-21
How it was run: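 Adipocytes serum-starved 3 h in KRH buffer (HEPES 10 mM, CaCl2 2.2 mM, glucose 5.4 mM) with 1% fatty-acid-free BSA, then treated in KRH with 4% BSA. Inhibitors given as 1 h pretreatment (SKF-96365 dose series; AnC0A4 or KN-62 1 μM) before isoproterenol 50 nM. Medium heat-inactivated 60°C for 20 min. Free glycerol read colorimetrically at 540 nm, normalized to Bradford protein, fold over control.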

[Ca2+]i in 3T3-L1 cells = Fluo-4 intracellular calcium in 3T3-L1 cells; assay type: cell-based, mouse; conditions: SKF-96365 20 μM; for effect of inhibitor on TLQP-21-induced [Ca2+]i increase: TLQP-21 10 μM
How it was run: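 Cells plated at 60% confluency on collagen-coated slides. Next day, loaded 30 min in HBSS with 2.5 μM Fluo-4 AM, washed 30 min, imaged live at 20X every second for 3 min. Agents added at 30 s; HBSS negative, ionomycin and UTP positive controls. Per-cell AUC over first 60 s, background-subtracted, basal-normalized, control-normalized, scaled 0–1; 8–50 cells, 2 experiments.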

[2] = molecular target: T1, m*C3aR1 (murinized hC3aR1) (Homo sapiens, UniProt Q16581, C420S/L413V/S400L/V103I/V419M); assay: Tango β-arrestin recruitment assay, murinized hC3aR1; assay type: cell-based; conditions: ratio of EC50 hC3aR1 / m*C3aR1
T1 sequence (Q16581 1-482 V103I/S400L/L413V/V419M/C420S): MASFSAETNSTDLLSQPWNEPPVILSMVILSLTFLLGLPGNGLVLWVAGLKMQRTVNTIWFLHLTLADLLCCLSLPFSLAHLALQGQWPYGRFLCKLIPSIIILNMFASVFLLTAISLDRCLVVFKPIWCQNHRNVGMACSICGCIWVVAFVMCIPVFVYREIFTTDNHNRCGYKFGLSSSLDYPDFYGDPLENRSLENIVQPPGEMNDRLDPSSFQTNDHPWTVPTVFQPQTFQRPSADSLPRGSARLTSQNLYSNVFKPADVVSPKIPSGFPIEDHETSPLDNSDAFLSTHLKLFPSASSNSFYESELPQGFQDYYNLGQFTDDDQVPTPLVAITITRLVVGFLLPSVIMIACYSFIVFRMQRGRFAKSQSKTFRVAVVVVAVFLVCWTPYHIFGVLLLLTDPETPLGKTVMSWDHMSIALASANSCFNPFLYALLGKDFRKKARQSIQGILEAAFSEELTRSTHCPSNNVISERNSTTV

[3] = test system: C3aR1 R161A, R340A and D417A mutants; conditions: R340A, and D417A mutations, ref Sun et al., 1999; cited from earlier work
C3aR1 = conditions: cited from earlier work

With `CC(C)NCC(O)c1ccc(O)c(O)c1` (centres unmarked) [ISO, Isoproterenol hydrochloride] the “Ca45 2+ uptake from the medium” value [1] was “did not increase Ca45^2+ uptake under our experimental conditions and did not potentiate TLQP-21-mediated effects; also recorded: does not modify TLQP-21-induced Ca45^2+ uptake from the medium”.
In the case of `CN([C@@H](Cc1ccc(OS(=O)(=O)c2cccc3cnccc23)cc1)C(=O)N1CCN(c2ccccc2)CC1)S(=O)(=O)c1cccc2cnccc12` [KN-62], the “effect of inhibitor on basal or ISO-induced lipolysis” value (3T3-L1 adipocytes) is reported as “without affecting basal or ISO-induced lipolysis per se”.
For `NC(N)=NCCC[C@H](NC(=O)COCC(c1ccccc1)c1ccccc1)C(=O)O` [SB290157], the “effect of inhibitor on TLQP-21-induced [Ca2+]i increase” value ([Ca2+]i in 3T3-L1 cells) was “antagonized TLQP-21-mediated calcium influx; also recorded: this effect is antagonized by the C3aR1 antagonist SB290157”.
For `COc1ccc(CCCOC(Cn2ccnc2)c2ccc(OC)cc2)cc1` (centres unmarked) [SKF-96365], the “effect of inhibitor on basal or ISO-induced lipolysis” value (3T3-L1 adipocytes) was “without affecting basal or ISO-induced lipolysis”, the “basal fluorescence (Fluo-4)” value ([Ca2+]i in 3T3-L1 cells) was “mild SKF-96365-induced elevation of basal fluorescence” and the “effect of inhibitor on TLQP-21-induced [Ca2+]i increase” value ([Ca2+]i in 3T3-L1 cells) was “TLQP-21-induced increase in [Ca^2+]i, measured by Fluo-4 fluorescence, is blocked; also recorded: blocked the TLQP-21-induced increase in [Ca^2+]i”.
With “C3a63–77: C3aR1 agonist C3a63–77 (LRRQHARASHLGLAR; C3a anaphylatoxin; UniProt P01024 734-748, looked up, fragment)” the “increase in β-arrestin potency at m*C3aR1 versus hC3aR1” value [2] was 8.5 fold.
For “C3a: 77-amino-acid, full-length C3a; in b45 apparently the C3a63–77 peptide”, the “C3a binding affinity to C3aR1 mutants” value [3] is given as “complete loss of C3a binding affinity to C3aR1” and the “increase in β-arrestin potency at m*C3aR1 versus hC3aR1” value [2] is given as 8.5 fold.
For HFHHALPPAR, the “biological activity of modified or truncated peptides” value (C3aR1; ref Cero et al., 2014) is given as “only retained minimal biological activity”.
In the case of RRRHFHHALPPAR, the “biological activity of truncated peptide” value (C3aR1; ref Rivolta et al., 2017) is listed as “retains full biological activity”.

Reference: paper PMC6753381 (Cell reports, 2019)
